Data: ChEMBL document CHEMBL4715843, “NO-releasing STAT3 inhibitors suppress BRAF-mutant melanoma growth” (Eur J Med Chem, 2020)
Values belong to the compound of their own block, whether it stands above or below them. Calls of active or inactive are those of the source. The rule behind the calls is not given here.

Tests used:
[1] = Antiproliferative activity against human SB-590885-resistant MEL1617 cells assessed as reduction in cell viability measured after 48 hrs by MTS assay; assay type: functional, cell-based; conditions: mel1617
Method in brief: (§1)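 Melanoma lines were grown in RPMI-1640 with Glutamax at 37 °C and 5% CO2. The resistant 451 Lu-R and MEL 1617-R sublines were maintained with 1 µM PLX4720. Cells were incubated with vehicle or inhibitor over a dose range, and viability was read by MTS assay in triplicate.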

[2] = Antiproliferative activity against human SB-590885-resistant 451Lu cells assessed as reduction in cell viability measured after 48 hrs by MTS assay; assay type: functional; conditions: 451lu; method in brief: as §1
[3] = Antiproliferative activity against human SB-590885-sensitive MEL1617 cells assessed as reduction in cell viability measured after 48 hrs by MTS assay; assay type: functional, cell-based; conditions: MEL1617, 48 h; method in brief: as §1
[4] = Antiproliferative activity against human SB-590885-sensitive 451Lu cells assessed as reduction in cell viability measured after 48 hrs by MTS assay; assay type: functional; method in brief: as §1
MCF-10A = assay: Cytotoxicity against human MCF-10A cells assessed as inhibition of cell proliferation by MTS assay; assay type: cell-based; conditions: Homo sapiens, MCF-10A; read-out: IC50
A-375 = assay: Cytotoxicity against human A-375 cells assessed as inhibition of cell proliferation measured after 48 hrs by MTS assay; assay type: functional, cell-based; conditions: A-375, 48 h
Method in brief: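 Cells were exposed to a dose range of inhibitor for 48 h, and viability was read by MTS assay in triplicate. GI50 was taken as the concentration giving 50% growth inhibition, averaged from three independent experiments. A375 was cultured in RPMI-1640 with Glutamax. A549 and NCI-H157 were kept in RPMI-1640, and MIA PaCa-2 and U87-MG in DMEM.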

HFF = assay: Cytotoxicity against HFF assessed as inhibition of cell proliferation by MTS assay; assay type: cell-based, Homo sapiens; conditions: Homo sapiens, HFF; read-out: IC50
[5] = molecular target: T1, Signal transducer and activator of transcription 3 (Homo sapiens, UniProt P40763); assay: Inhibition of STAT3 phosphorylation at Y705 residue in human SB-590885-resistant MEL1617 cells at 10 to 25 uM measured after 12 hrs by Western blot analysis; assay type: cell-based; conditions: dose 10-25 µM
Method in brief: (§2)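 451 Lu and MEL 1617 pairs, sensitive and resistant; resistant lines maintained in RPMI with 1 µM PLX4720. Treated with 10 and 25 µM for 12 h versus DMSO. Lysates (60 µg protein, 10% SDS-PAGE) immunoblotted for Ser727- and Tyr705-phospho-STAT3, total STAT3, total PAX3, with actin.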

[6] = molecular target: T1, Signal transducer and activator of transcription 3; assay: Inhibition of STAT3 phosphorylation at S727 residue in human SB-590885-resistant 451Lu cells measured after 12 hrs by Western blot analysis; conditions: dose 10-25 µM; method in brief: as §2
[7] = molecular target: T1, Signal transducer and activator of transcription 3; assay: Inhibition of STAT3 phosphorylation at S727 residue in human SB-590885-sensitive 451Lu cells measured after 12 hrs by Western blot analysis; conditions: dose 10-25 µM; method in brief: as §2
[8] = molecular target: T1, Signal transducer and activator of transcription 3; assay: Inhibition of STAT3 phosphorylation at S727 residue in human SB-590885-resistant MEL1617 cells at 10 to 25 uM measured after 12 hrs by Western blot analysis; assay type: cell-based; conditions: dose 10-25 µM; method in brief: as §2
[9] = molecular target: T1, Signal transducer and activator of transcription 3; assay: Inhibition of STAT3 in human SB-590885-sensitive 451Lu cells assessed as reduction in PAX3 expression measured after 12 hrs by Western blot analysis; conditions: dose 10-25 µM; method in brief: as §2
[10] = molecular target: T1, Signal transducer and activator of transcription 3; assay: Inhibition of STAT3 phosphorylation at Y705 residue in human SB-590885-sensitive MEL1617 cells at 10 to 25 uM measured after 12 hrs by Western blot analysis; assay type: cell-based; conditions: dose 10-25 µM; method in brief: as §2
[11] = Drug metabolism in pH 7.4 phosphate buffer assessed as nitric oxide release at 100 uM measured after 48 hrs by Griess reagent based colorimetric method
Method in brief: (§3)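 Compound at 100 µM was held at room temperature in pH 7.4 phosphate buffer with 5 mM DTT and 2% DMSO for 2 or 48 h. Griess reagent was added, and after 30 min absorbance was read at 548 nm. NO release (mol NO/mol compound) was derived from a sodium nitrite calibration curve.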

[12] = molecular target: T1, Signal transducer and activator of transcription 3; assay: Inhibition of STAT3 phosphorylation at S727 residue in human SB-590885-sensitive MEL1617 cells at 10 to 25 uM measured after 12 hrs by Western blot analysis; assay type: cell-based; conditions: dose 10-25 µM; method in brief: as §2
[13] = molecular target: T1, Signal transducer and activator of transcription 3; assay: Inhibition of STAT3 in human SB-590885-resistant MEL1617 cells assessed as reduction in PAX3 expression at 10 to 25 uM measured after 12 hrs by Western blot analysis; assay type: cell-based; conditions: dose 10-25 µM; method in brief: as §2
[14] = molecular target: T1, Signal transducer and activator of transcription 3; assay: Inhibition of STAT3 phosphorylation at Y705 residue in human SB-590885-sensitive 451Lu cells measured after 12 hrs by Western blot analysis; conditions: dose 10-25 µM; method in brief: as §2
[15] = molecular target: T1, Signal transducer and activator of transcription 3; assay: Inhibition of STAT3 phosphorylation at Y705 residue in human SB-590885-resistant 451Lu cells measured after 12 hrs by Western blot analysis; conditions: dose 10-25 µM; method in brief: as §2
[16] = Drug metabolism in pH 7.4 phosphate buffer assessed as nitric oxide release at 100 uM measured after 2 hrs by Griess reagent based colorimetric method; method in brief: as §3
[17] = molecular target: T1, Signal transducer and activator of transcription 3; assay: Inhibition of STAT3 in human SB-590885-resistant 451Lu cells assessed as reduction in PAX3 expression measured after 12 hrs by Western blot analysis; conditions: dose 10-25 µM; method in brief: as §2
[18] = molecular target: T1, Signal transducer and activator of transcription 3; assay: Inhibition of STAT3 in human SB-590885-sensitive MEL1617 cells assessed as reduction in PAX3 expression at 10 to 25 uM measured after 12 hrs by Western blot analysis; assay type: cell-based; conditions: dose 10-25 µM; method in brief: as §2

T1 sequence (P40763 whole entry): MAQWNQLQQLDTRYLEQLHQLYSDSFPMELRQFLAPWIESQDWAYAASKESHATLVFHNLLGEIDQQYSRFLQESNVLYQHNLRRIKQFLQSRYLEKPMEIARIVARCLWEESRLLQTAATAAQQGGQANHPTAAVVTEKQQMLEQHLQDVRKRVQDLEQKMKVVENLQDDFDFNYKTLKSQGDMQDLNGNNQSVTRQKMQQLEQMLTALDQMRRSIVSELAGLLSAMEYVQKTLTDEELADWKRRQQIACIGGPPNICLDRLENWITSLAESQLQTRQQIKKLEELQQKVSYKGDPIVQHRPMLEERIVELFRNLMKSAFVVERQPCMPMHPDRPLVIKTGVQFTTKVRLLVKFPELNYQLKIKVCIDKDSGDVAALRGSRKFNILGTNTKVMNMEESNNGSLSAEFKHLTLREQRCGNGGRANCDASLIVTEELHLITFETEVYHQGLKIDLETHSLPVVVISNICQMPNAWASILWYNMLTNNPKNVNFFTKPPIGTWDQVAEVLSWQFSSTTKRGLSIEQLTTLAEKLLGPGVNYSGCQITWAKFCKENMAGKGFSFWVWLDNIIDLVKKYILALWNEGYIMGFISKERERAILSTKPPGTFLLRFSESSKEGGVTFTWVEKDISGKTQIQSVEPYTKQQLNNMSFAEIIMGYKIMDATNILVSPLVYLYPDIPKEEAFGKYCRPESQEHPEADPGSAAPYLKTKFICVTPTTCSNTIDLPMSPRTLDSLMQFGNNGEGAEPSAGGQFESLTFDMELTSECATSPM

SMILES: CCCS(=O)(=O)Nc1ccc(F)c(C(=O)c2c[nH]c3ncc(Cl)cc23)c1F [PLX-4720]
IC50 [1]: Not Active
IC50 [2]: Not Active
IC50 [3]: 0.084 µM
IC50 [4]: 0.062 µM

SMILES: O=C(Nc1nnc(-c2ccco2)o1)c1cc(-c2ccccc2)nc2ccccc12
IC50 (MCF-10A): 33.4 µM
IC50 (A-375): 16.2 µM
IC50 (HFF): 72.2 µM

inhibition [5]: inactive
inhibition [6]: inactive
inhibition [7]: inactive
inhibition [8]: inactive
inhibition [9]: inactive
inhibition [10]: inactive
inhibition [12]: inactive
inhibition [13]: inactive
inhibition [14]: inactive
inhibition [15]: inactive
inhibition [17]: inactive
inhibition [18]: inactive
SMILES: COc1ccc2nc(-c3ccc(OC)c(OC)c3)cc(-c3nnc(SCC(=O)Nc4ccc(/C(C)=N\O)cc4)n3-c3ccccc3)c2c1
Drug metabolism [11]: 30%
Drug metabolism [16]: 15%
